From the array DNA melting data of Ke et al. (doi:10.1101/2024.01.08.574731) come the findings set out here.

Data set [1] is described as follows: melting temperature; fluorescence melt of hairpins on a sequencing array, two-state fit, raised by 9.35 °C to match UV melts. Particulars: sodium 0.088 M. In short, it runs like this: (§1)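 With Cy3 and quencher oligos annealed, library hairpins on a sequenced MiSeq flow cell were imaged for Cy3 fluorescence in 50 mM Na-HEPES pH 8.0, 25 mM NaCl, in 2.5 °C steps up to 60 °C. Melting temperature and folding enthalpy were derived from bootstrapped two-state fits of signals normalised to pre-quench Cy3 and to control constructs. Four replicates were combined by inverse variance, with fitted temperatures raised by 9.35 °C to match UV melts.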

Data set [2] in a line: folding enthalpy; higher = less favourable; fluorescence melt of hairpins on a sequencing array, two-state fit. Particulars: sodium 0.088 M. In short, it runs like this:
as §1

In the case of GTAGTTGGAAACAGTTAC (((..((....))..))), in data set [1], the Tm is 28.7 °C. The folding enthalpy in data set [2] was -9.43 kcal/mol.

For GTAGTTGGAAACGACTAC (((((.(....).))))), in data set [1], the Tm turned out to be 45.8 °C. For the same sequence, the folding enthalpy in data set [2] was -26.4 kcal/mol.

As to GTATAACGAAAGTTTTAC (((.(((....))).))), in data set [1], the Tm came to 34.7 °C. Besides, in data set [2], the folding enthalpy was -20.8 kcal/mol.

Take GTATAATCGAAAGATTAC (((..(((....)))))): the Tm in data set [1] came out at 30 °C. The folding enthalpy in data set [2] is -10.9 kcal/mol.

On to GTATACCGAAAGGTTAC (((.(((....)))))), for which the Tm in data set [1] was determined as 40.1 °C. Moreover, the folding enthalpy in data set [2] is -17.4 kcal/mol.

With GTATACGAAAGTAACTAC ((((((....)))..))), the Tm in data set [1] was determined as 26.4 °C. The folding enthalpy in data set [2] was -19.9 kcal/mol.

As to GTATACGAAAGTAATAC ((((((....))).))), the Tm in data set [1] was determined as 35.5 °C. Moreover, the folding enthalpy in data set [2] is -19.2 kcal/mol.

Regarding GTATACGAAAGTATATAC ((((((....)))..))), the Tm in data set [1] turned out to be 34.7 °C. In addition, in data set [2], the folding enthalpy is -14.4 kcal/mol.

GTATACGAAAGTATTAC ((((((....))).))): in data set [1], the Tm is 32.8 °C. In data set [2], the folding enthalpy is -13.9 kcal/mol.

For the sequence GTATACGGAAACGCATAC ((((.((....)).)))), the Tm in data set [1] came to 37.3 °C. In addition, in data set [2], the folding enthalpy is -28.2 kcal/mol.

Turning to GTATACGGAAACGTACAC ((.((((....)))).)), the Tm in data set [1] turned out to be 32.4 °C. For the same sequence, in data set [2], the folding enthalpy is -18.6 kcal/mol.

Regarding GTATACGGAAACGTGTAC (((.(((....))).))), in data set [1], the Tm turned out to be 46.3 °C. In addition, in data set [2], the folding enthalpy is -35.3 kcal/mol.

With GTATAGGGAAACCCATAC ((((.((....)).)))), the Tm in data set [1] worked out at 31.8 °C. Further, the folding enthalpy in data set [2] is -16.1 kcal/mol.

With GTATAGGGAAACCTATGC (.(((((....))))).), the Tm in data set [1] is 38 °C. For the same sequence, the folding enthalpy in data set [2] is -22.2 kcal/mol.

With GTATATGGAAACATATAC (((((((....))))))), the Tm in data set [1] is 47.9 °C. For the same sequence, in data set [2], the folding enthalpy is -42 kcal/mol.

GTATCCGAAAGGACTTAC ((((((....)))..))): in data set [1], the Tm amounted to 28.6 °C. Besides, the folding enthalpy in data set [2] is -11.4 kcal/mol.

Regarding GTATCCGAAAGGAGTAC ((((((....))).))), the Tm in data set [1] came to 35.5 °C. For the same sequence, in data set [2], the folding enthalpy was -19.1 kcal/mol.

For GTATCCGAAAGGATGTAC ((((((....)))..))), the Tm in data set [1] amounted to 36.7 °C. In addition, the folding enthalpy in data set [2] is -11.5 kcal/mol.

In the case of GTATCCGAAAGGATTAC ((((((....))).))), the Tm in data set [1] was determined as 41 °C. Besides, in data set [2], the folding enthalpy was -13.7 kcal/mol.

As to GTATCCGGAAACGGATGC (.(((((....))))).), the Tm in data set [1] came out at 53 °C. In addition, the folding enthalpy in data set [2] was -28.3 kcal/mol.

For the sequence GTATCGGGAAACCAATAC ((((.((....)).)))), the Tm in data set [1] came out at 30.3 °C. For the same sequence, the folding enthalpy in data set [2] is -24.6 kcal/mol.

Consider GTATGACGAAAGTCCTAC (((.(((....))).))), for which the Tm in data set [1] was 38.9 °C. Also, the folding enthalpy in data set [2] is -24.3 kcal/mol.

GTATGACGAAAGTCTAC (((.(((....)))))): in data set [1], the Tm is 39 °C. In addition, the folding enthalpy in data set [2] was -16.9 kcal/mol.

GTATGACGAAAGTCTTAC (((.(((....))).))): the Tm in data set [1] turned out to be 47.2 °C. In addition, in data set [2], the folding enthalpy was -24.7 kcal/mol.

With GTATGAGCGAAAGCTTAC (((..(((....)))))), the Tm in data set [1] is 30.1 °C. In addition, the folding enthalpy in data set [2] was -9.43 kcal/mol.

For the sequence GTATGAGGAAACTCATAC (((((((....))))))), the Tm in data set [1] is 54.6 °C. The folding enthalpy in data set [2] is -36.9 kcal/mol.

Take GTATGCCCGAAAGGGTAC (((..(((....)))))): the Tm in data set [1] was found to be 31.2 °C. Also, the folding enthalpy in data set [2] was -8.06 kcal/mol.

For the sequence GTATGCCGAAAGGCCTAC (((.(((....))).))), the Tm in data set [1] amounted to 45.5 °C. For the same sequence, the folding enthalpy in data set [2] was -12.1 kcal/mol.

As for GTATGCGAAAGCAAATAC ((((((....)))..))), the Tm in data set [1] was 37.7 °C. In addition, the folding enthalpy in data set [2] is -16.7 kcal/mol.

GTATGCGAAAGCAACTAC ((((((....)))..))): in data set [1], the Tm stood at 36.2 °C. In addition, the folding enthalpy in data set [2] was -11.6 kcal/mol.

Consider GTATGCGAAAGCAGTAC ((((((....))).))), for which, in data set [1], the Tm stood at 39.5 °C. The folding enthalpy in data set [2] was -17.7 kcal/mol.

For the sequence GTATGCGAAAGCATGTAC ((((((....)))..))), in data set [1], the Tm amounted to 38 °C. In addition, the folding enthalpy in data set [2] was -10.6 kcal/mol.

With GTATGGCCGAAAGGCTAC (((..(((....)))))), in data set [1], the Tm worked out at 30 °C. Moreover, the folding enthalpy in data set [2] was -7.75 kcal/mol.

With GTATGGCGAAAGCCCTAC (((.(((....))).))), in data set [1], the Tm was 37.8 °C. Besides, in data set [2], the folding enthalpy is -18.4 kcal/mol.

Turning to GTATGGCGAAAGCCTAC (((.(((....)))))), the Tm in data set [1] turned out to be 46.6 °C. In data set [2], the folding enthalpy is -13.2 kcal/mol.

With GTATGGCGAAAGCCTTAC (((.(((....))).))), the Tm in data set [1] came to 48.2 °C. Further, in data set [2], the folding enthalpy is -22.8 kcal/mol.
